# The list is not random: actives were taken first. Their share in the collection is about 2.1%.
# PfGluPho inh: PfG6PD (Plasmodium falciparum) enzyme inhibition. AID 504690. 350,000 tested, 0.78% active. inhibition, % at 20 µM. PfGluPho enzyme, NADPH resazurin-diaphorase fluorescence;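 active means inhibition reaching at least a set limit at 20 µM in the primary screen, cut at about 59% in these data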;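 further: 0% = DMSO wells with substrate and 100% = DMSO wells lacking glucose-6-phosphate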
# H9c2 protect: modulators protecting cardiomyocytes from myocardial damage; H9c2 cardiomyocytes, H2O2 injury protection, ATPLite, 2 h; protection from H2O2 cell death, % at 20 µM; 360,000 tested, 0.63% active; AID 588492;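 active means compounds giving at least 50% protection of heart cells from peroxide-induced death in the single-dose screen, raw or plate-pattern-corrected value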;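 further: 0% = DMSO wells with peroxide and 100% = DMSO wells without peroxide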
# aDG glyco up: increases alpha dystroglycan glycosylation; activation, % at 10 µM; AID 624168; Pro5-aDG cells, alpha-DG glycosylation AlphaScreen (IIH6); 0% Pro5, 100% B10-LARGE cell signal; 360,000 tested, 0.22% active;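 active means activation of at least 8% versus controls, or a plate z-score of at least 8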;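 further: Pro5 are CHO cells carrying HIG-tagged alpha-DG that lacks glycosylation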
# HKDC1 inhibitor: blocks human hexokinase HKDC1 activity. Q2TB90. recombinant HKDC1, G6PDH/diaphorase resazurin coupled fluorescence. inhibition, % at 20 µM. 340,000 tested, 0.16% active;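 active means inhibition above about 35% when tested at 20 µM, limit read from the data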;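 further: plate controls were DMSO wells with enzyme for no effect and DMSO wells lacking enzyme for full effect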
#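 test system = in-house recombinant HK5 (HKDC1) enzyme | amount = HKDC1 at 5 µg/mL | control set = DMSO-enzyme wells negative, buffer-substituted wells positive | compound = one dose of 20 µM, 1% DMSO | schedule = reaction time 90 min, room temperature, protected from light | technique = resorufin fluorescence at 613 nm | reagent = glucose with 1 mM ATP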
# Beta2AR agonist: agonists of human beta-2 adrenergic receptor inducing internalization | P07550 | response, % (test concentration not listed) | 340,000 tested, 0.43% active | Am2.2-beta2AR cells, FAP receptor internalization, flow cytometry;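 active means response above a set limit, near 3 SD of response in nonfluorescent compounds, cut at about 42% in these data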
# Target sequence (P07550 whole entry, looked up): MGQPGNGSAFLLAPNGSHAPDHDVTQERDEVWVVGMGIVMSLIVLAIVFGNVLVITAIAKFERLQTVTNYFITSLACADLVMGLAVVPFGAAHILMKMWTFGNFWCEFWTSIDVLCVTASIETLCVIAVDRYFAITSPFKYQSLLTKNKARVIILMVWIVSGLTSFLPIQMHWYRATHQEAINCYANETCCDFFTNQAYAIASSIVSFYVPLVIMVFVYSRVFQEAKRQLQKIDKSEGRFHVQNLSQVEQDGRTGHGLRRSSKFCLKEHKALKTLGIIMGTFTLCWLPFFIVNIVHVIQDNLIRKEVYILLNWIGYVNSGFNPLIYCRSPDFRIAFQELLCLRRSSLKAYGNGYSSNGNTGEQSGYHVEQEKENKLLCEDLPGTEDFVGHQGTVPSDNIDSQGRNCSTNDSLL
# UCH37 inh: inhibitors of human deubiquitinating enzyme UCH37; Q9Y5K5; purified proteasome/UCH37, Ub-AMC cleavage fluorescence; inhibition, % (no concentration beside the values); 330,000 tested, 0.33% active; AID 588478;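 active means mean inhibition over replicate wells above about 20%, limit read from the data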;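 further: 0% = compound-free wells with enzyme and 100% = wells lacking proteasome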
#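 Material: human UCH37 enzyme supplied as purified proteasome complex. Measure: % inhibition of Ub-AMC cleavage fluorescence. Medium: pH 7.4 Tris-HCl (50 mM) with ovalbumin, ATP-MgCl2, DTT. Times: 30 min preincubation with enzyme, 25 min cleavage at room temperature. Detection: AMC fluorescence intensity at 355/460 nm.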
# An asterisk follows results filed as active; x = not tested or not shown.
SMILES,PfGluPho inh,H9c2 protect,aDG glyco up,HKDC1 inhibitor,Beta2AR agonist,UCH37 inh
Cc1ccc(C=Nn2c(C)nc3ccccc3c2=O)s1,x,x,x,x,x,5
CCOc1ccc(C=NNC(=O)C(OC)c2ccccc2)cc1 (stereo not given),x,x,x,x,x,6
O=C1CSC(=Nc2ccccc2[N+](=O)[O-])N1,10,10,0,-2,-2,29*
Cc1ccc(C(C(=O)NCc2ccccc2)N(Cc2cccs2)C(=O)c2ccc3c(c2)OCCO3)cc1 (stereo not given),-9,56*,-1,6,17,3
Cc1noc(C)c1COC(=O)COc1ccc2c(C)cc(=O)oc2c1,6,60*,0,-1,3,-16
CCOc1ccc(C(=O)Nc2cccc(-c3nc4cccnc4o3)c2)cc1Cl,8,50*,1,6,18,-4
COc1cccc(NC(=O)COc2cccc3c2CCNC3=O)c1,1,56*,0,-4,1,0
O=C(CSc1ncccn1)NN=Cc1ccc2c(c1)OCO2,x,x,x,x,x,-1
COCCOC(=O)N/C=C\c1nc2ccccc2c(=O)[nH]1,-5,65*,0,1,10,5
COc1cc(C=NNC(=O)c2ccncc2)ccc1OC(=O)c1cc(OC)c(OC)c(OC)c1,x,x,x,x,x,2
Cc1cc(C(=O)COc2ccccc2C(N)=O)c(C)n1C,-4,52*,0,-1,9,2
CCOc1cc(C=Nn2cnnc2)ccc1OS(=O)(=O)c1ccccc1,x,x,x,x,x,3
COc1ccc(/C(O)=C2\C(=O)C(=O)N(c3cc(C)on3)C2c2ccccc2OC)cc1C (stereo not given),-14,14,0,5,2,9
Cc1nn(-c2ccc(F)cc2)c2nc(N)c(C#N)c(-c3ccc(O)c(O)c3)c12,2,77*,0,5,28,-26
CC(=O)C1CCC2C3CCC4=CC(=O)CCC4(C)C3(Br)C(=O)CC12C (stereo not given),9,1,0,-4,56*,2
COc1cccc(-c2cnc3c(NC=O)cc(-c4cccc(C(=O)N(C)C)c4)cn23)c1,x,58*,0,x,x,x
CCOC(=O)NN=Cc1cc(C)n(-c2ccccc2)c1C,x,x,x,x,x,-2
O=C1NC(=O)c2cc([N+](=O)[O-])cc3cccc1c23,18,55*,0,2,1,4
Oc1ccc(Br)cc1C=Nc1ccc2c3c(cccc13)CC2,30,87*,0,7,12,4
CCc1ccccc1NN=C(C)c1c(O)cc(C)oc1=O,x,x,x,x,x,5
O=C(NCCCN1CCOCC1)/C(=C/c1ccc(-c2cccc([N+](=O)[O-])c2)o1)NC(=O)c1ccccc1,29,21,0,x,x,x
Cc1cc(/C=C(\C#N)c2nc3ccccc3[nH]2)c(C)n1C,19,-17,0,-9,-2,25*
CCOc1ccc(/C=N/Nc2cc(N3CCOCC3)nc(C)n2)c(O)c1,-11,78*,0,-7,8,x
O=C(NN=Cc1c[nH]c2ccccc12)c1cccc([N+](=O)[O-])c1,x,x,x,x,x,10
Cc1nc2sc(-c3ccccc3)cc2c(=O)n1N=CN(C)C,x,x,x,x,x,-5
SMILES,PfGluPho inh,H9c2 protect,aDG glyco up,HKDC1 inhibitor,Beta2AR agonist,UCH37 inh
Cn1c(=O)[nH]c(=O)c2c1nc(SCCN1CCCCC1)n2Cc1ccccc1,-11,20,0,0,-3,2
CN(Cc1c(C(=O)NN=Cc2ccc(O)cc2)nnn1-c1nonc1N)C1CCCCC1,x,x,x,x,x,5
CN1CCN(c2ccc(NC(=O)c3ccc([N+](=O)[O-])o3)cc2Cl)CC1,40,-24,0,-1,29,5
CCCCC[n+]1ccn(C2=C([O-])c3ccccc3C(=O)/C2=N\S(=O)(=O)c2ccc(Cl)cc2)c1,-10,-7,4.9*,9,6,x
Cc1ccccc1NC(=S)NCc1ccc2c(c1)cc(C)n2C,5,-8,0,-4,52*,1
O=C(NN=Cc1cccc2ccccc12)c1cccc(F)c1,x,x,x,x,x,0
COc1ccc(NC(=O)CC(C)=NNC(=O)C(=O)NC(C)C)c(OC)c1,x,x,x,x,x,-1
CCn1c2ccccc2c2cc(NC(=O)CC(C)=NNC(=O)c3ccccc3N)ccc21,x,x,x,x,x,-200
Cc1sc2ncnc(NCC(c3ccccc3)N(C)C)c2c1C (stereo not given),11,-4,0,-3,2,1
O=C(/C=C/c1ccccc1)NC(=S)NNC(=O)c1cnccn1,-9,57*,0,-33,-1,x
Cc1c(CCCl)c(Cl)n2c(nc3ccccc32)c1C#N,-61,-18,0,14,57*,x
O=C1C(=Cc2cccs2)C(=O)c2ccccc21,-13,4,0,-2,5,9
CCOC(=O)C=c1sc(=Cc2ccc(C(F)(F)F)cc2)c(=O)n1CC(=O)NCc1ccco1,x,x,x,x,x,-24
NC(N)=N/N=C/c1ccc(OCc2ccc(Cl)cc2)cc1,16,-22,0,-15,58*,x
COc1ccc(N(CC(=O)NN=Cc2ccc(OC3CSC3)cc2)S(=O)(=O)c2ccccc2)cc1,x,x,x,x,x,2
CCOC(=O)C1=C(COC(=O)/C=C/c2ccc(Cl)cc2)NC(=O)NC1C (stereo not given),-8,16,0,-10,3,5
Cc1c(O)c(CN2CCCCC2)cc2c1oc(=O)c1ccccc12,-6,52*,0,10,-2,1
CCN(CC)CCNC(=O)c1ccc(N2CCCCC2)c(NS(=O)(=O)c2ccc(C)cc2)c1,-7,-6,0,-10,28,-1
COc1ccc(NCC(=O)NN=CC2CCCCC2)cc1,x,x,x,x,x,1
COc1cc(C=NNC(N)=O)ccc1OCC(=O)N1C(C)CCCC1C (stereo not given),x,x,x,x,x,2
Oc1cc2c(c(Cl)c1O)CCNCC2c1ccccc1 (stereo not given),37,68*,0,-1,1,5
CC(O)[C@H]1CC[C@H]2[C@@H]3CC[C@H]4C[C@@H](O)CC[C@]4(C)[C@H]3C(=NO)C[C@]12C (stereo not given in full),x,x,x,x,x,0
C=CCOc1ccc(/C=C2\C(=N)N3N=C(S(=O)(=O)CC)SC3=NC2=O)cc1OC,-41,3,0,17,5,21*
COc1ccc(NC(=O)COc2cccc3c2CCNC3=O)cc1,4,68*,0,-6,13,3
O=C(c1cc(=O)[nH]c2ccccc12)N1CCN(S(=O)(=O)c2ccc(Cl)cc2)CC1,-14,88*,0,-2,15,-4
O=C(CNC(=O)C12CC3CC(CC(C3)C1)C2)NN=Cc1ccccn1,x,x,x,x,x,0
COc1cc(C=Nn2c(SC)nnc(C(C)(C)C)c2=O)ccc1O,x,x,x,x,x,35*
O=C1C(Cl)=C(Nc2ccc(O)cc2)C(=O)c2ccccc21,-37,-24,0,-3,73*,6
COc1ccc(S(=O)(=O)N(Cc2ccccc2)Cc2nc3ccccc3c(=O)[nH]2)cc1,1,13,0,6,-4,-1
Cc1ccc(C2CC(=O)N3CN(c4ccc(Br)cc4)CSC3=C2C#N)o1 (stereo not given),54,3,0,0,-1,3
